According to ChEMBL document CHEMBL1142319, “New antitumor imidazo[2,1-b]thiazole guanylhydrazones and analogues” (2008):

How the values were obtained:
Assay type in all cases: functional
Details in all cases: for TGI: read-out: pTGI (converted)
Melanoma cell = test: Inhibition of human melanoma cells
In short: (§1)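 NCI 60-cell-line panel, with results grouped by tissue subpanel. Compounds dissolved in DMSO and tested at five 10-fold dilutions, top concentration 10^-4 M. Values given as -log molar concentration for 50% growth inhibition (pGI50), total growth inhibition (pTGI) and 50% cell kill (pLC50), with subpanel means calculated.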

Cancer cell lines [1] = test: Inhibition of human colon cancer cells; in short: as §1
Cancer cell lines [2] = test: Inhibition of human breast cancer cells; in short: as §1
Cancer cell lines [3] = test: Inhibition of human non-small cell lung cancer cells; in short: as §1
Cancer cell lines [4] = test: Inhibition of human CNS cancer cells; in short: as §1
Cancer cell lines [5] = test: Inhibition of human ovarian cancer cells; in short: as §1
Cancer cell lines [6] = test: Inhibition of human prostate cancer cells; in short: as §1
Cancer cell lines [7] = test: Inhibition of human renal cancer cells; in short: as §1
Leukemia cell = test: Inhibition of human leukemia cells; in short: as §1

Structure (SMILES)	GI50 (Melanoma cell) [µM]	TGI (Melanoma cell) [µM]	GI50 (Cancer cell lines [1]) [µM]	TGI (Cancer cell lines [1]) [µM]	GI50 (Cancer cell lines [2]) [µM]	TGI (Cancer cell lines [2]) [µM]	GI50 (Cancer cell lines [3]) [µM]	GI50 (Cancer cell lines [4]) [µM]	TGI (Cancer cell lines [4]) [µM]	GI50 (Cancer cell lines [5]) [µM]	GI50 (Cancer cell lines [6]) [µM]	TGI (Cancer cell lines [6]) [µM]	GI50 (Cancer cell lines [7]) [µM]	GI50 (Leukemia cell) [µM]	TGI (Leukemia cell) [µM]	TGI (Cancer cell lines [3]) [µM]	TGI (Cancer cell lines [5]) [µM]	TGI (Cancer cell lines [7]) [µM]
N=C(N)N/N=C/c1c(-c2cccs2)nc2n1CCS2	21.4	38	17.4	38.9	17.4	40.7	28.8	19.1	39.8	39.8	19.5	36.3	22.9	18.6	38.9	–	–	–
Cc1cn2c(/C=N/NC(=N)N)c(-c3ccsc3)nc2s1	8.13	19.5	5.37	20.4	7.76	22.4	13.8	6.92	19.5	11	7.59	20	10.2	7.76	46.8	41.7	27.5	28.2
N=C(N)N/N=C/c1c(-c2cc(Cl)sc2Cl)nc2sccn12	2.82	7.24	0.977	2.34	1.66	4.27	2.69	1.12	2.82	1.1	1.55	6.17	1.62	1	2.14	10.7	3.55	5.75
N=C(N)N/N=C/c1c(-c2ccc(Cl)c([N+](=O)[O-])c2)nc2ccccn12	2.04	3.63	1.86	7.94	2.29	5.37	1.7	1.2	3.02	1.86	1.51	3.09	2.19	1.7	3.8	3.8	3.63	4.9
Cc1cc(-c2nc3sc(C)cn3c2/C=N/NC(=N)N)c(C)s1	7.41	15.1	3.72	11.7	4.47	13.5	9.77	8.32	18.2	12	4.79	19.1	14.1	47.9	–	25.1	33.1	32.4
N=C(N)N/N=C/c1c(-c2cc(Cl)sc2Cl)nc2n1CCS2	10	20.4	1.82	16.2	12.3	22.9	11.2	8.71	17.4	10.5	8.13	15.1	10	10.2	24.5	22.4	22.9	20
N=C(N)N/N=C/c1c(-c2ccsc2)nc2n1CCS2	21.9	–	22.9	–	32.4	–	28.8	25.1	–	14.5	17.4	–	28.2	19.1	–	–	–	–
Cc1cc(-c2nc3sccn3c2/C=N/NC(=N)N)c(C)s1	16.2	30.9	15.5	32.4	16.2	30.2	16.6	15.5	30.2	17.4	13.8	26.9	17.8	15.5	–	33.1	33.9	32.4
COc1cc([N+](=O)[O-])c(OC)cc1-c1nc2sc(Cl)cn2c1/C=N\NC(=N)N/N=C\c1c(-c2cc(OC)c([N+](=O)[O-])cc2OC)nc2sc(Cl)cn12	1.91	5.13	2.24	7.08	3.31	6.76	2.04	1.62	2.57	1.82	1.95	3.8	2.19	2.34	–	3.98	3.8	4.9
COc1cc(OC)cc(-c2nc3sccn3c2/C=N/NC(=N)N)c1	8.51	17.8	6.03	14.8	10	20.4	9.33	8.13	17.4	7.94	9.33	16.2	8.51	10.2	19.1	20.4	17	17.8
Cc1cn2c(/C=N/Nc3ccccn3)c(-c3ccc(Cl)c([N+](=O)[O-])c3)nc2s1	18.2	38	26.3	42.7	13.8	38.9	11.5	7.76	19.5	9.12	11.7	38.9	15.5	16.6	33.9	30.9	25.7	39.8
Cc1cc(-c2nc3n(c2/C=N/NC(=N)N)CCS3)c(C)s1	15.5	29.5	13.8	29.5	24	41.7	17	18.6	34.7	24	15.5	30.9	17.4	20.9	–	35.5	47.9	38
N=C(N)N/N=C/c1c(-c2cccs2)nc2sccn12	15.1	28.8	9.77	24	14.8	28.2	12.9	12	25.7	10.2	12.3	24.5	8.32	6.76	38	29.5	26.9	21.9
Cc1cn2c(/C=N/NC(=N)N)c(-c3cccs3)nc2s1	2.24	5.89	2.57	8.13	5.75	18.6	7.76	4.27	11.7	6.46	3.02	12.3	4.27	1.82	4.07	25.1	17.4	14.1
N=C(N)N/N=C/c1c(-c2ccsc2)nc2sccn12	17	31.6	14.1	29.5	17.4	31.6	15.1	15.1	28.8	15.5	14.8	28.8	14.8	6.92	24	30.2	31.6	29.5
